From ChEMBL document CHEMBL3751707, “Silicon Incorporated Morpholine Antifungals: Design, Synthesis, and Biological Evaluation” (ACS Med Chem Lett, 2015)
Converted amounts (≈) assume the structure as drawn.

Experiments:
Candida albicans [1] = assay: Effect on sterol profile of Candida albicans ATCC 24433 assessed as ergosta-7,22-dien-3-ol,(3a'22E) level at 0.125 ug/ml for 24 hrs by spectrophotometry; type: functional
Summary of the method: (§1)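 C. albicans ATCC 24433 grown with subinhibitory (<MIC) compound concentrations. Cellular sterols extracted. Sterol content read spectrophotometrically by scan at 230–300 nm, and individual intermediates quantified by GC–MS. Values are average % of total sterols from two experiments, with standard error of the mean.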

Candida albicans [2] = assay: Antifungal activity against Candida albicans ATCC 24433 after 24 to 36 hrs by broth microdilution method; type: functional, organism-based
Summary of the method: (§2)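 CLSI broth microdilution against yeasts (M27-A3) and filamentous fungi (M38-A2). Read-outs: IC50 (concentration giving 50% growth inhibition), MIC, and MFC (minimum fungicidal concentration), all in μg/mL. Assay done twice in triplicate.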

Candida albicans [3] = assay: Antifungal activity against Candida albicans ATCC 24433 after 72 hrs by broth microdilution method; type: functional; settings: ATCC 24433, 72 h; summary of the method: as §2
Candida albicans [4] = assay: Antifungal activity against Candida albicans ATCC 10231 after 24 to 36 hrs by broth microdilution method; type: functional, organism-based; summary of the method: as §2
Candida albicans [5] = assay: Antifungal activity against Candida albicans ATCC 10231 after 72 hrs by broth microdilution method; type: functional; settings: ATCC 10231, 72 h; summary of the method: as §2
Cryptococcus neoformans [6] = assay: Antifungal activity against Cryptococcus neoformans ATCC 34664 after 24 to 36 hrs by broth microdilution method; type: functional, organism-based; summary of the method: as §2
Cryptococcus neoformans [7] = assay: Antifungal activity against Cryptococcus neoformans ATCC 34664 after 72 hrs by broth microdilution method; type: functional; settings: ATCC 34664, 72 h; summary of the method: as §2
Nakaseomyces glabratus [8] = assay: Antifungal activity against Candida glabrata NCYC 388 after 24 to 36 hrs by broth microdilution method; type: functional, organism-based; summary of the method: as §2
Nakaseomyces glabratus [9] = assay: Antifungal activity against Candida glabrata NCYC 388 after 72 hrs by broth microdilution method; type: functional; settings: NCYC 388, 72 h; summary of the method: as §2
Candida tropicalis [10] = assay: Antifungal activity against Candida tropicalis ATCC 750 after 24 to 36 hrs by broth microdilution method; type: functional, organism-based; summary of the method: as §2
Candida tropicalis [11] = assay: Antifungal activity against Candida tropicalis ATCC 750 after 72 hrs by broth microdilution method; type: functional; settings: ATCC 750, 72 h; summary of the method: as §2
Aspergillus niger [12] = assay: Antifungal activity against Aspergillus niger ATCC 10578 after 48 hrs by broth microdilution method; type: functional, organism-based; settings: ATCC 10578, 48 h; summary of the method: as §2
Aspergillus niger [13] = assay: Antifungal activity against Aspergillus niger ATCC 10578 after 72 hrs by broth microdilution method; type: functional; settings: ATCC 10578, 72 h; summary of the method: as §2
Candida albicans [14] = assay: Effect on sterol profile of Candida albicans ATCC 24433 assessed as squalene level at 0.125 ug/ml for 24 hrs by spectrophotometry (reference value: 7.17 +/- 0.35 %); type: functional; summary of the method: as §1
Candida albicans [15] = assay: Effect on sterol profile of Candida albicans ATCC 24433 assessed as cholesta-8,24-dien-3-ol,4-methyl-(3a',4a') level at 0.125 ug/ml for 24 hrs by spectrophotometry (reference value: 7.19 +/- 0.65 %); type: functional; summary of the method: as §1
Candida albicans [16] = assay: Effect on sterol profile of Candida albicans ATCC 24433 assessed as ergosterol level at 0.125 ug/ml for 24 hrs by spectrophotometry (reference value: 73.34 +/- 2.53 %); type: functional; summary of the method: as §1
Candida albicans [17] = assay: Effect on sterol profile of Candida albicans ATCC 24433 assessed as cholesta-5,24-dien-3-ol level at 0.125 ug/ml for 24 hrs by spectrophotometry (reference value: 3.58 +/- 0.52 %); type: functional; summary of the method: as §1
Candida albicans [18] = assay: Effect on sterol profile of Candida albicans ATCC 24433 assessed as lichesterol level at 0.125 ug/ml for 24 hrs by spectrophotometry; type: functional; summary of the method: as §1
Candida albicans [19] = assay: Effect on sterol profile of Candida albicans ATCC 24433 assessed as ergosterol level at 0.125 ug/ml for 24 hrs by spectrophotometry; type: functional; settings: in the assay text read “ergostenol level” for “ergosterol level”; summary of the method: as §1
Candida albicans [20] = assay: Effect on sterol profile of Candida albicans ATCC 24433 assessed as squalene level at 0.25 ug/ml for 24 hrs by spectrophotometry (reference value: 7.17 +/- 0.35 %); type: functional; summary of the method: as §1
Candida albicans [21] = assay: Effect on sterol profile of Candida albicans ATCC 24433 assessed as ergosterol level at 0.25 ug/ml for 24 hrs by spectrophotometry (reference value: 73.34 +/- 2.53 %); type: functional; settings: in the assay text read “by GC-MS” for “by spectrophotometry”; summary of the method: as §1
Candida albicans [22] = assay: Effect on sterol profile of Candida albicans ATCC 24433 assessed as cholesta-8,24-dien-3-ol,4-methyl-(3a',4a') level at 0.25 ug/ml for 24 hrs by spectrophotometry (reference value: 7.19 +/- 0.65 %); type: functional; settings: in the assay text read “by GC-MS” for “by spectrophotometry”; summary of the method: as §1
Candida albicans [23] = assay: Effect on sterol profile of Candida albicans ATCC 24433 assessed as ignosterol level at 0.25 ug/ml for 24 hrs by spectrophotometry; type: functional; settings: in the assay text read “by GC-MS” for “by spectrophotometry”; summary of the method: as §1
Candida albicans [24] = assay: Effect on sterol profile of Candida albicans ATCC 24433 assessed as lichesterol level at 0.25 ug/ml for 24 hrs by spectrophotometry; type: functional; settings: in the assay text read “by GC-MS” for “by spectrophotometry”; summary of the method: as §1
Candida albicans [25] = assay: Effect on sterol profile of Candida albicans ATCC 24433 assessed as ergosterol level at 0.25 ug/ml for 24 hrs by spectrophotometry; type: functional; settings: in the assay text read “ergostenol level” for “ergosterol level”; summary of the method: as §1
Candida albicans [26] = assay: Effect on sterol profile of Candida albicans ATCC 24433 assessed as ergosta-7,22-dien-3-ol,(3a'22E) level at 0.25 ug/ml for 24 hrs by spectrophotometry; type: functional; settings: in the assay text read “by GC-MS” for “by spectrophotometry”; summary of the method: as §1
[27] = Toxicity in human RBC assessed as hemolysis upto 128 ug/ml; type: cell-based; settings: erythrocyte
Candida albicans [28] = assay: Effect on sterol profile of Candida albicans ATCC 24433 assessed as ignosterol level at 0.125 ug/ml for 24 hrs by spectrophotometry; type: functional; summary of the method: as §1
Candida albicans [29] = assay: Effect on sterol profile of Candida albicans ATCC 24433 assessed as cholesta-5,24-dien-3-ol level at 0.25 ug/ml for 24 hrs by spectrophotometry (reference value: 3.58 +/- 0.52 %); type: functional; settings: in the assay text read “by GC-MS” for “by spectrophotometry”; summary of the method: as §1
[30] = Metabolic stability in mouse liver microsomes after 30 mins by LC-MS/MS analysis; type: ADME; settings: read-out: Stability
Summary of the method: (§3)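 Test compounds were incubated 30 min with liver microsomes (human or mouse, per line), and values are reported as % metabolic stability after 30 min.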

[31] = Metabolic stability in human liver microsomes after 30 mins by LC-MS/MS analysis; type: ADME; settings: read-out: Stability; summary of the method: as §3
[32] = Toxicity in human RBC assessed as hemolysis at 512 ug/ml; type: cell-based, Erythrocyte; settings: red blood cells, read-out: Activity
[33] = Toxicity in human RBC assessed as partial hemolysis at 256 ug/ml; type: cell-based; settings: erythrocyte
HEK293 = assay: Cytotoxicity against HEK293 cells after 24 hrs by MTT assay; type: cell-based; settings: Homo sapiens, HEK293, 24 h

Compound	IC50 (Candida albicans [2]) [µg/mL]	MIC (Candida albicans [2]) [µg/mL]	MFC (Candida albicans [3]) [µg/mL]	IC50 (Candida albicans [4]) [µg/mL]	MIC (Candida albicans [4]) [µg/mL]	MFC (Candida albicans [5]) [µg/mL]	IC50 (Cryptococcus neoformans [6]) [µg/mL]	MIC (Cryptococcus neoformans [6]) [µg/mL]	MFC (Cryptococcus neoformans [7]) [µg/mL]	IC50 (Nakaseomyces glabratus [8]) [µg/mL]	MIC (Nakaseomyces glabratus [8]) [µg/mL]	MFC (Nakaseomyces glabratus [9]) [µg/mL]	IC50 (Candida tropicalis [10]) [µg/mL]	MIC (Candida tropicalis [10]) [µg/mL]	MFC (Candida tropicalis [11]) [µg/mL]	IC50 (Aspergillus niger [12]) [µg/mL]	MIC (Aspergillus niger [12]) [µg/mL]	MFC (Aspergillus niger [13]) [µg/mL]	Activity (Candida albicans [14]) [%]	Activity [27]	also measured
CCC(C)(C)c1ccc(CC(C)CN2C[C@@H](C)O[C@@H](C)C2)cc1 (some centres undefined) [AMOROLFINE]	0.028 (≈ 0.0882 µM)	1 (≈ 3.15 µM)	8 (≈ 25.2 µM)	0.1 (≈ 0.315 µM)	0.25 (≈ 0.787 µM)	32 (≈ 101 µM)	0.031 (≈ 0.0976 µM)	0.125 (≈ 0.394 µM)	64 (≈ 202 µM)	0.038 (≈ 0.12 µM)	0.125 (≈ 0.394 µM)	32 (≈ 101 µM)	0.173 (≈ 0.545 µM)	0.5 (≈ 1.57 µM)	> 256	0.125 (≈ 0.394 µM)	0.5 (≈ 1.57 µM)	> 256	22.04	Non-toxic	Activity (Candida albicans [1]): 15.28%; Activity (Candida albicans [15]): 12.26%; Activity (Candida albicans [16]): 30.16%; Activity (Candida albicans [17]): 0.44%; Activity (Candida albicans [18]): 8.26%; Activity (Candida albicans [19]): 11.56%; Activity (Candida albicans [20]): 17.08%; Activity (Candida albicans [21]): 6.13%; Activity (Candida albicans [22]): 12.03%; Activity (Candida albicans [23]): 11.11%; Activity (Candida albicans [24]): 32.13%; Activity (Candida albicans [25]): 5.71%; Activity (Candida albicans [26]): 15.81%
CC(Cc1ccc([Si](C)(C)C)cc1)CN1C[C@@H](C)O[C@@H](C)C1 (some centres undefined)	0.043 (≈ 0.135 µM)	0.125 (≈ 0.391 µM)	0.5 (≈ 1.56 µM)	0.25 (≈ 0.782 µM)	0.5 (≈ 1.56 µM)	1 (≈ 3.13 µM)	0.079 (≈ 0.247 µM)	0.125 (≈ 0.391 µM)	2 (≈ 6.26 µM)	0.017 (≈ 0.0532 µM)	0.125 (≈ 0.391 µM)	2 (≈ 6.26 µM)	0.164 (≈ 0.513 µM)	0.5 (≈ 1.56 µM)	64 (≈ 200 µM)	0.5 (≈ 1.56 µM)	2 (≈ 6.26 µM)	256 (≈ 801 µM)	21.52	Non-toxic	Activity (Candida albicans [15]): 5.36%; Activity (Candida albicans [16]): 15.52%; Activity (Candida albicans [17]): 15.34%; Activity (Candida albicans [28]): 7.23%; Activity (Candida albicans [18]): 29.84%; Activity (Candida albicans [19]): 5.19%; Activity (Candida albicans [20]): 13.82%; Activity (Candida albicans [21]): 11.12%; Activity (Candida albicans [22]): 27.78%; Activity (Candida albicans [29]): 0.87%; Activity (Candida albicans [23]): 42.29%; Activity (Candida albicans [25]): 4.12%; remaining at 0.5 h [30]: 6.2%; remaining at 0.5 h [31]: 27.3%; hemolysis at 512 ug/ml [32]: 7%
CNC1CCN(CC(C)Cc2ccc([Si](C)(C)C)cc2)CC1 (centres undefined)	1.55 (≈ 4.87 µM)	4 (≈ 12.6 µM)	8 (≈ 25.1 µM)	1 (≈ 3.14 µM)	2 (≈ 6.28 µM)	2 (≈ 6.28 µM)	3.77 (≈ 11.8 µM)	8 (≈ 25.1 µM)	8 (≈ 25.1 µM)	1.63 (≈ 5.12 µM)	2 (≈ 6.28 µM)	4 (≈ 12.6 µM)	5.87 (≈ 18.4 µM)	16 (≈ 50.2 µM)	16 (≈ 50.2 µM)	1.25 (≈ 3.92 µM)	2 (≈ 6.28 µM)	64 (≈ 201 µM)		Non-toxic	Activity [33]: Toxic; IC50 (HEK293): 9.81 µg/mL (≈ 30.8 µM)
